In ChEMBL document CHEMBL4251637, “Picolyl amides of betulinic acid as antitumor agents causing tumor cell apoptosis” (Eur J Med Chem, 2018):
The source made the active and inactive calls. No cut-off for these calls is given here.

What was measured:
[1] = Therapeutic index, ratio of IC50 for human BJ cells to IC50 for human G361 cells; assay type: toxicity; conditions: BJ cells versus G361 cells, read-out: Ratio IC50
In short: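 Therapeutic index is IC50 in normal BJ fibroblasts divided by IC50 in G-361 melanoma cells. Both IC50 values come from the 72 h cytotoxicity test, with cells grown in DMEM with 10% FBS, 2 mM L-glutamine and antibiotics at 37 °C, 5% CO2.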

CCRF-CEM = test: Cytotoxicity against human CEM cells after 72 hrs by calcein-AM dye based fluorescence assay; assay type: functional, cell-based
In short: (§1)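 Cells from ATCC, grown in DMEM with 10% fetal bovine serum, 2 mM L-glutamine and 1% penicillin-streptomycin at 37 °C, 5% CO2, humidified, and passaged by trypsinization two or three times weekly. Compound exposure lasted 72 h and the read-out was IC50 (µM).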

G-361 [2] = test: Cytotoxicity against human G361 cells after 72 hrs by calcein-AM dye based fluorescence assay; assay type: functional, cell-based; conditions: G-361, 72 h; in short: as §1
MCF7 = test: Cytotoxicity against human MCF7 cells after 72 hrs by calcein-AM dye based fluorescence assay; assay type: functional, cell-based; conditions: MCF7, 72 h; in short: as §1
HeLa = test: Cytotoxicity against human HeLa cells after 72 hrs by calcein-AM dye based fluorescence assay; assay type: functional, cell-based; in short: as §1
BJ = test: Cytotoxicity against human BJ cells after 72 hrs by calcein-AM dye based fluorescence assay; assay type: cell-based; in short: as §1
G-361 [3] = test: Induction of apoptosis in human G361 cells assessed as effect on Bcl2 expression level at 0.5 to 25 uM after 24 hrs by Western blot analysis; assay type: functional, cell-based
In short: (§2)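 G-361 cells seeded in 100-mm dishes at 1.5 × 10⁶ cells/mL and stabilized 24 h, then treated 24 h with 0.5–25 µM; DMSO vehicle controls. Lysed in RIPA buffer pH 7.4 and protein measured by Bradford. Run on 10% or 12% SDS-PAGE, blotted to nitrocellulose, probed overnight with primary antibodies, then HRP secondary and chemiluminescence. β-actin loading control, compared with untreated cells; three repeats.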

G-361 [4] = test: Induction of apoptosis in human G361 cells assessed as increase in cleaved PARP expression at 0.5 to 25 uM after 24 hrs by Western blot analysis; assay type: functional, cell-based; in short: as §2
G-361 [5] = test: Cell cycle arrest in human G361 cells assessed as reduction in accumulation at G2/M phase at 0.5 to 25 uM after 24 hrs by propidium iodide staining-based flow cytometry; assay type: functional
In short: (§3)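 G-361 melanoma cells grown in DMEM with 10% FBS, 2 mM L-glutamine and penicillin-streptomycin at 37 °C, 5% CO2. Cells were seeded and left 24 h, then treated with 0.5, 2.5, 12.5 or 25 µM for 24 h. Trypsinized cells were fixed and stained with 0.1% Triton X-100, 0.2 mg/mL RNase A and 10 µg/mL propidium iodide in PBS. DNA content was read by flow cytometry and phases quantified from histograms; three repeats.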

G-361 [6] = test: Induction of apoptosis in human G361 cells assessed as downregulation of phosphorylated Rb expression at 12.5 to 25 uM after 24 hrs by Western blot analysis; assay type: functional, cell-based; in short: as §2
G-361 [7] = test: Induction of apoptosis in human G361 cells assessed as effect on p53 protein expression level at 0.5 to 25 uM after 24 hrs by Western blot analysis; assay type: functional, cell-based; in short: as §2
G-361 [8] = test: Induction of apoptosis in human G361 cells assessed as downregulation of total Rb expression at 12.5 to 25 uM after 24 hrs by Western blot analysis; assay type: functional, cell-based; in short: as §2
G-361 [9] = test: Cell cycle arrest in human G361 cells assessed as increase in accumulation at sub-G1 phase at 0.5 to 25 uM after 24 hrs by propidium iodide staining-based flow cytometry; assay type: functional; in short: as §3
G-361 [10] = test: Induction of apoptosis in human G361 cells assessed as effect on Mcl1 expression level at 0.5 to 25 uM after 24 hrs by Western blot analysis; assay type: functional, cell-based; in short: as §2
G-361 [11] = test: Induction of apoptosis in human G361 cells assessed as increase in cleaved caspase-7 expression at 0.5 to 25 uM after 24 hrs by Western blot analysis; assay type: functional, cell-based; in short: as §2
G-361 [12] = test: Induction of apoptosis in human G361 cells assessed as increase in caspase-3/7 activity using Ac-DEVD-AMC as substrate at 25 uM after 24 hrs by fluorescence assay relative to control; assay type: functional
In short: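 Treated G-361 cells (0.5–25 µM, 24 h) were extracted on ice in CHAPS/HEPES buffer pH 7.4 with protease inhibitors, and lysates equalized by Bradford protein. Incubated 1 h with Ac-DEVD-AMC in PIPES/DTT buffer pH 7.3; Ac-DEVD-CHO lysates served as negative control. Fluorescence read at 346/442 nm and expressed as fold over untreated control. Three experiments in triplicate; one-way ANOVA.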

G-361 [13] = test: Effect on total p44/42 level in human G361 cells at 0.5 to 25 uM after 24 hrs by Western blot analysis; assay type: cell-based; conditions: g-361, 24 h; in short: as §2
[14] = target: Mitogen-activated protein kinase; ERK1/ERK2 (Homo sapiens) (UniProt P27361+P28482); test: Inhibition of ERK1/2 phosphorylation at Thr202/Tyr204 in human G361 cells at 12.5 to 25 uM after 24 hrs by Western blotting analysis relative to control; assay type: cell-based; in short: as §2
G-361 [15] = test: Cell cycle arrest in human G361 cells assessed as increase in accumulation at G0/G1 phase at 0.5 to 25 uM after 24 hrs by propidium iodide staining-based flow cytometry; assay type: functional; in short: as §3

Sequence of Mitogen-activated protein kinase; ERK1/ERK2 (Homo sapiens) (P27361 whole entry, looked up): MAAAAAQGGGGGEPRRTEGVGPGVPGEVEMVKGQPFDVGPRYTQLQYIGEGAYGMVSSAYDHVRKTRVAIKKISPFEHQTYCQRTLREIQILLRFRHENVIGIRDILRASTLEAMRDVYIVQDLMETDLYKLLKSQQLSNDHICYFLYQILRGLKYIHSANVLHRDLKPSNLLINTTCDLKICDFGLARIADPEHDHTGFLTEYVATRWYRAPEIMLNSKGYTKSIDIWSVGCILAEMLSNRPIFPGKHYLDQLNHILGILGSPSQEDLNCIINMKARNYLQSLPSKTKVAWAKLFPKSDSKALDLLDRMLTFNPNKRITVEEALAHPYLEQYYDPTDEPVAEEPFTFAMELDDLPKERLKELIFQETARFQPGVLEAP
Sequence of Mitogen-activated protein kinase; ERK1/ERK2 (Homo sapiens) (P28482 whole entry, looked up): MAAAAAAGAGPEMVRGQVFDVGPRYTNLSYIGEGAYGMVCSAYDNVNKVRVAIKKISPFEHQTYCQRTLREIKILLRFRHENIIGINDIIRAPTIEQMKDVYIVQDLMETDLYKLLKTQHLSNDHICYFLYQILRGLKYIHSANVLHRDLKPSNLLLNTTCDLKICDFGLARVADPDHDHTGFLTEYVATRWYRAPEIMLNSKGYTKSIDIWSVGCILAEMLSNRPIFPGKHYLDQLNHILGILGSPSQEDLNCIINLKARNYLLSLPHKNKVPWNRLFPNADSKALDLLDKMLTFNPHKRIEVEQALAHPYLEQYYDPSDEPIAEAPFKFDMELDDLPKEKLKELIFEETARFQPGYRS

Compound: C=C(C)[C@@H]1CC[C@]2(C(=O)NCc3cccnc3)CC[C@]3(C)[C@H](CC[C@@H]4[C@@]5(C)CC[C@H](O)C(C)(C)[C@@H]5CC[C@]43C)[C@@H]12
- selectivity ratio [1]: 1
- IC50 (CCRF-CEM): 25.3 µM
- IC50 (G-361 [2]): 18.1 µM
- IC50 (MCF7): 38.7 µM
- IC50 (HeLa): 23.6 µM
- IC50 (BJ): 17.5 µM

Compound: C=C(C)[C@@H]1CC[C@]2(C(=O)NCc3ccccn3)CC[C@]3(C)[C@H](CC[C@@H]4[C@@]5(C)CC[C@H](O)C(C)(C)[C@@H]5CC[C@]43C)[C@@H]12
- selectivity ratio [1]: 1
- IC50 (CCRF-CEM): 18.6 µM
- IC50 (G-361 [2]): 16.4 µM
- IC50 (MCF7): 27 µM
- IC50 (HeLa): 14.7 µM
- IC50 (BJ): 15.8 µM

Compound: C=C(C)[C@@H]1CC[C@]2(C(=O)O)CC[C@]3(C)[C@H](CC[C@@H]4[C@@]5(C)CC[C@H](OC(=O)CCC(=O)NCc6ccccn6)C(C)(C)[C@@H]5CC[C@]43C)[C@@H]12
- Activity (G-361 [3]): inactive
- Activity (G-361 [4]): Active
- Activity (G-361 [5]): Active
- Activity (G-361 [6]): Active
- selectivity ratio [1]: 19.3
- Activity (G-361 [7]): inactive
- Activity (G-361 [8]): Active
- Activity (G-361 [9]): Active
- IC50 (CCRF-CEM): 6.9 µM
- Activity (G-361 [10]): inactive
- Activity (G-361 [11]): Active
- fold change (FC) (G-361 [12]): <=18
- IC50 (G-361 [2]): 2.4 µM
- Activity (G-361 [13]): Non-Toxic
- inhibition [14]: Active
- IC50 (MCF7): 2.2 µM
- IC50 (HeLa): 2.3 µM
- IC50 (BJ): 46.2 µM
- Activity (G-361 [15]): Active

Compound: C=C(C)[C@@H]1CC[C@]2(C(=O)O)CC[C@]3(C)[C@H](CC[C@@H]4[C@@]5(C)CC[C@H](OC(=O)CCC(=O)NCc6ccncc6)C(C)(C)[C@@H]5CC[C@]43C)[C@@H]12
- Activity (G-361 [5]): inactive
- Activity (G-361 [9]): inactive
- IC50 (CCRF-CEM): 22.6 µM
- Activity (G-361 [12]): inactive
- IC50 (G-361 [2]): 32.1 µM
- IC50 (MCF7): > 50 µM
- IC50 (HeLa): 40.9 µM
- IC50 (BJ): > 50 µM
- Activity (G-361 [15]): inactive

Compound: C=C(C)[C@@H]1CC[C@]2(C(=O)NCc3ccncc3)CC[C@]3(C)[C@H](CC[C@@H]4[C@@]5(C)CC[C@H](O)C(C)(C)[C@@H]5CC[C@]43C)[C@@H]12
- selectivity ratio [1]: 1
- IC50 (CCRF-CEM): 18.6 µM
- IC50 (G-361 [2]): 11.6 µM
- IC50 (MCF7): 21.1 µM
- IC50 (HeLa): 14.8 µM
- IC50 (BJ): 11.2 µM

Compound: C=C(C)[C@@H]1CC[C@]2(C(=O)O)CC[C@]3(C)[C@H](CC[C@@H]4[C@@]5(C)CC[C@H](OC(=O)CCC(=O)NCc6cccnc6)C(C)(C)[C@@H]5CC[C@]43C)[C@@H]12
- Activity (G-361 [3]): inactive
- Activity (G-361 [4]): Active
- Activity (G-361 [5]): Active
- Activity (G-361 [6]): Active
- selectivity ratio [1]: 100
- Activity (G-361 [7]): inactive
- Activity (G-361 [8]): Active
- Activity (G-361 [9]): Active
- IC50 (CCRF-CEM): 6.5 µM
- Activity (G-361 [10]): inactive
- Activity (G-361 [11]): Active
- fold change (FC) (G-361 [12]): 12
- IC50 (G-361 [2]): 0.5 µM
- Activity (G-361 [13]): Non-Toxic
- inhibition [14]: Active
- IC50 (MCF7): 1.4 µM
- IC50 (HeLa): 2.4 µM
- IC50 (BJ): 50 µM
- Activity (G-361 [15]): Active
